Screening results (PubChem)
ASAP1 GAP inh: inhibitors of human ASAP1 ArfGAP activity. Q9ULH1. ASAP1-stimulated ARF1 GTP hydrolysis, GDP FP detection. inhibition, % at 16.5 µM. AID 624377. actives 0.19% (n = 360,000); in the data active = inhibition above about 25%;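 note: 0% = vehicle with enzyme and substrate and 100% = no enzyme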
Target sequence (Q9ULH1 325-724 limits assumed): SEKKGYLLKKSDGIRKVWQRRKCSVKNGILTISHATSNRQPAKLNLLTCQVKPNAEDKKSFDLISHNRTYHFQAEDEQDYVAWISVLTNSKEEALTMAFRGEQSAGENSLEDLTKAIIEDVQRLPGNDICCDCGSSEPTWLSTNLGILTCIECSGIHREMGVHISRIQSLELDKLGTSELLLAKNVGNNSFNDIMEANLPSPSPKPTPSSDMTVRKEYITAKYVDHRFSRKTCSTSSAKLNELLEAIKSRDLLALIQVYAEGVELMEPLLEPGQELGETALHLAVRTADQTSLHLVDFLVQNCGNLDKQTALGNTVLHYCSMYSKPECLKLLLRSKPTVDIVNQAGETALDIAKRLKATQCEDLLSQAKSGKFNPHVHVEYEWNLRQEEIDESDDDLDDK
VIM-2 inh: blocks Pseudomonas aeruginosa VIM-2 metallo-beta-lactamase; purified VIM-2, nitrocefin hydrolysis, epi-absorbance fluorescence; inhibition, % at 5.6 µM; actives 0.89% (n = 290,000); AID 1527;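 active = inhibition above the mean of all tested compounds plus 3 SD, cutoff set per screening run, cut at about 7.5% in these data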;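 note: red hydrolysis product quenches plate fluorescence so inhibitors raise well fluorescence; 0% = enzyme with DMSO and 100% = DMSO without enzyme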
ARFGAP1 inhibitor: inhibits rat ARF GTPase activating protein 1. Q62848. Arfgap1-stimulated ARF1 GTP hydrolysis, GDP FP detection. inhibition, % at 16.5 µM. actives 0.26% (n = 360,000);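 active = inhibition above a per-plate limit, mean inhibition of low control wells plus 3 SD, cut at about 25% in these data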;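 note: 0% = DMSO wells with enzyme and 100% = wells lacking Arfgap1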
Target sequence (Q62848 1-136 limits assumed): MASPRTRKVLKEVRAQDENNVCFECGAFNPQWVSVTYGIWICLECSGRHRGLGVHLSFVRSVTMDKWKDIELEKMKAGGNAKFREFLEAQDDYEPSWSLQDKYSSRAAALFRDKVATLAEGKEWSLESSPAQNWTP
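System: truncated rat Arfgap1 GAP domain / Medium: HEPES-based buffer, pH 7.5 / Also added: N-terminally truncated human ARF1-GTP substrate / Incubation: enzyme reaction 120 min at 25 °C after 20 min preincubation / Measured by: FP of antibody-bound GDP Alexa 633 tracer, ex 620/em 688 nm / Replicates: singlicate, each compound tested once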
PHOSPHO1 inh: inhibitors of human PHOSPHO1 phosphatase. actives 1.1% (n = 290,000). AID 1565. Q8TCT1. recombinant PHOSPHO1, absorbance phosphatase assay. inhibition, % at 13.3 µM; in the data active = inhibition above about 60%
IMP-1 inhibitor: inhibitors of Pseudomonas aeruginosa IMP-1 metallo-beta-lactamase | actives 0.45% (n = 290,000) | purified IMP-1, nitrocefin hydrolysis, epi-absorbance fluorescence | inhibition, % at 5.6 µM;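 active = inhibition above the mean plus 3 SD of all compounds in the same screening run, cut at about 4.5% in these data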;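 note: 0% = IMP-1 with DMSO and 100% = DMSO wells lacking enzyme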
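Material – recombinant IMP-1 enzyme, purified · Amount – IMP-1 0.2 nM before substrate addition · Medium – HEPES buffer pH 7.1 with ZnSO4 and Brij 35 · Timing – 25 °C, 15 min preincubation, 25 min reaction · Measured by – plate fluorescence quenching by hydrolysis product, ex 480/em 530 nm · Read-out – percent enzyme inhibition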
Calb FLC: C. albicans growth modulation with fluconazole; actives 0.57% (n = 300,000); growth inhibition, % (no concentration beside the values); AID 1979; C. albicans CaCi-2 + fluconazole, Alamar Blue growth, 48 h;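 active = growth inhibition above about 58% in most replicates, limit read from the data, passing the limit was not always enough; inconclusive = exactly half the replicates above a set limit; inactive = most replicates below a set limit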;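 note: all wells also contain fluconazole at 8 µg/ml as a sub-toxic cotreatment; 0% = median of DMSO wells and 100% = median of geldanamycin control wells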
Starred values were filed as active, the others as inactive; ? = inconclusive; nt = no result shown. An excerpt weighted towards active compounds, which were near 2.6% of everything screened.

SMILES	ASAP1 GAP inh	VIM-2 inh	ARFGAP1 inhibitor	PHOSPHO1 inh	IMP-1 inhibitor	Calb FLC
CC(C)C[C@H]1CN(CCCC[C@@H]2CNC(=O)C(=O)N2Cc2ccccc2)C(=O)C(=O)N1Cc1ccccc1	6	nt	8	nt	nt	nt
CCOC(=O)c1cc(S(=O)(=O)Nc2ccc(F)cc2F)cn1C	-8	-4	9	58	-2	-5
CNC[C@H](CC1CCCCC1)NC[C@H](Cc1ccccc1)NCCC12CC3CC(CC(C3)C1)C2	12	2	3	25	16*	91*
COc1ccc2cc(C(c3nnnn3Cc3ccccc3)N3CCCCCC3)c(=O)[nH]c2c1 (configuration not stated)	13	-3	-9	94*	0	-1
CC(=O)c1ccc(NC(=O)c2cccc(N3C(=O)c4ccccc4C3=O)c2)cc1	nt	0	nt	53	7.7*	-6
COc1ccc(-c2nnc(NC(=O)c3ccc(S(=O)(=O)N4CCc5ccccc5C4)cc3)o2)cc1	nt	-4	nt	8	-3	97*
Cc1ccc(C(=O)Nc2cccc(-c3cn4ccccc4n3)c2)cc1	8	-2	11	2	-3	94*
O=c1c2ccccc2ncn1-c1ccc(Cl)c(Cl)c1	3	-3	-2	9	-3	5
CCOC(=O)c1csc(NC(=O)C2=COCCO2)n1	-8	-1	-6	71*	-2	2
COC(=O)[C@]12C[C@H](CC(=O)NCc3cccs3)C(=O)N(CCC3=CCCCC3)C1=C[C@H](C(C)(C)C)O[C@@H]2C	10	nt	8	nt	nt	nt
Cc1cc(NC(=O)c2cccc(Oc3ccccc3)c2)n[nH]1	11	-4	-7	40	-1	96*
Cc1ccc(C(=O)Nn2c(O)c(C=C3N=c4ccccc4=N3)sc2=S)cc1	10	-3	8	-105	-4	26
CC(=O)c1cccc(NC(=O)C2C(c3ccccc3)C2(Cl)Cl)c1 (configuration not stated)	-21	-3	1	-1	-3	6
CC(C)C(C(=O)O)N1C(=O)/C(=C/C=C/c2ccco2)SC1=S (configuration not stated)	nt	-1	nt	-3	5.8*	7
CCCc1ccc(C(=O)NNc2cccc(C)c2)cc1	3	0	13	19	2	97*
COc1cc(NC(=S)NCc2cccnc2)c(OC)cc1Cl	13	-2	-5	42	-2	-1
CCOC(=O)N[C@H](C(=O)N1CCC[C@H]1C(=O)NCCc1ccccc1Cl)c1ccccc1	-7	nt	-13	nt	nt	nt
COC(=O)C1=C(C)N(Cc2ccc(Br)cc2)C(=S)NC1c1ccccc1 (configuration not stated)	-7	nt	6	nt	nt	nt
CCn1c(-c2nn(C)c(C)c2Cl)n[nH]c1=S	-9	2	11	6	-4	-8
CC1=NN(c2ccccc2)C(=O)/C1=C\c1ccc(Oc2ccc([N+](=O)[O-])cc2[N+](=O)[O-])cc1	13	-2	25*	-5	-1	-39
O=C(O)c1cc(-n2nnnc2SCc2ccccc2F)ccc1Cl	-4	10*	-2	20	-2	-2
C[C@@H](NC(=O)[C@@H]1CCCN1C(=O)[C@@H]1CCCN1)c1ccccc1	-10	nt	2	nt	nt	nt
N#Cc1nc(-c2ccc(OCc3ccc(Cl)cc3)cc2)oc1NCCCn1ccnc1	11	-5	-3	-16	-4	nt
S=c1[nH]c(-c2ccccc2)cn1/N=C/c1ccncc1	12	-3	4	70*	-3	0
OCCC1CN(Cc2cnn(-c3ccc(F)cc3)c2)CCN1Cc1ccsc1 (configuration not stated)	-1	-2	8	60*	-4	-18
SMILES	ASAP1 GAP inh	VIM-2 inh	ARFGAP1 inhibitor	PHOSPHO1 inh	IMP-1 inhibitor	Calb FLC
CCOC(=O)C(Sc1nn(C)c(=S)s1)C(C)=O (configuration not stated)	6	0	4	97*	1	-2
CSc1nc2[nH]c3c(c2c2ncnn12)CCCC3	4	11*	-6	-7	-2	-1
CN(C)CCCNC(=O)c1ccc(-c2nc(-c3ccc(Cl)cc3)cs2)cc1	-6	0	-9	21	-3	100*
COc1ccc(CCNC(=O)c2ccc(=O)[nH]c2)cc1OC	-3	0	12	10	-1	nt
CCOC(=O)c1c(OCC)[nH]c2c1cc(O)c1ccccc12	5	1	9	67*	-3	34
COc1ccccc1Cc1c(C2CCCCC2)nc2c(C)cc(Br)cn12	-1	nt	9	nt	nt	nt
CCOC(=O)c1cccc(Nc2nc(-c3cccnc3)nc3ccccc23)c1	8	-1	17	-1	-2	-5
CCOC(=O)C1CCN(c2cc3c(cc2NC(=O)c2ccccc2F)n(C)c(=O)n3C)CC1	-3	1	4	34	18*	24
COc1cc(N2CCC(O)CC2)ccc1Nc1cc(Nc2ccccc2S(=O)(=O)C(C)C)c2cc[nH]c2n1	9	nt	8	nt	nt	nt
Cn1c(=O)c2c(ncn2Cc2ccc(O)c([N+](=O)[O-])c2)n(C)c1=O	-11	nt	2	nt	nt	nt
COc1ccc(-c2ccc3c(n2)CCCN3S(=O)(=O)c2ccccc2C)cc1	12	nt	0	nt	nt	nt
CC1(C(=O)Nc2cnc3ccccc3c2)CCN1C(=O)c1ccccc1CCc1ccccc1 (configuration not stated)	7	nt	4	nt	nt	nt
Fc1ccc(C2NC(=S)NC3=C2N2CCC3CC2)cc1 (configuration not stated)	-3	-3	6	76*	-3	-2
O=C(O)C1Nc2ccc(Br)cc2C2C=CCC12 (configuration not stated)	nt	0	nt	nt	-3	20
CCOC(=O)c1ccc(N2CN(C3CCCCC3)CNC2=S)cc1	2	0	-16	5	7.2*	-7
NC(=S)Nc1cccc2cc3ccccc3cc12	-8	2	-1	97*	-1	-22
O=C(O)C(=Cc1ccc([N+](=O)[O-])cc1)c1ccccc1	-15	nt	-16	nt	nt	nt
Cc1cc(C)nc(NC(=O)c2ccc(Br)cc2)n1	-3	0	0	18	-1	-6
CCC(C)n1cnc2c(c1=O)c1nc3ccccc3nc1n2Cc1ccc2c(c1)OCO2 (configuration not stated)	nt	-4	nt	1	-3	100*
O=c1cc(O)n(-c2ccc(Cl)cc2)c(=S)[nH]1	-1	-3	-5	82*	-3	-2
CCN(CC)C(=O)C(=O)Nc1cc(C(F)(F)F)ccc1Cl	0	-3	-4	75*	2	-24
O=c1[nH]c(-c2ccncc2)nc2ccccc12	-1	-1	12	98*	-3	-1
COc1ccc(S(=O)(=O)C(C#N)c2nc3ccccc3nc2N2CCCCC2)cc1 (configuration not stated)	8	-4	7	100*	-4	14
CCCCCC(=O)NNC(=S)NC(C)=O	4	0	3	-120	-1	10
